Screening results from PubChem BioAssay.
Dynein transport: inhibitors of GR-EGFP nuclear translocation, primary screen, dynein cargo transport inhibitor project, imaging, high-content, 3617.4 mouse cells; test concentration mostly 20 µM; stimulated with dexamethasone, 1 µM; stronger effect = lower value; 0.47% of 220,000 active; z-score, hits read low;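 active = plate z-score of nuclear minus cytoplasmic receptor signal below a set negative limit, without overly bright fluorescence or cell loss, cut at about -3.5 in these data, passing the limit was not always enough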;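 also: z-score of nuclear minus cytoplasmic ring GR-EGFP intensity difference per well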
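Also added: dexamethasone, 1.0 µM final. Medium: tet-free, stripped-serum medium. Detection: fixed, Hoechst-stained cells imaged at 10x for EGFP. Read-out: nuclear-to-cytoplasmic GR-EGFP distribution per well. Times: induction 48 h, compound 1 h, agonist 30 min.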
ROMK mod: ROMK potassium channel modulators, primary screen, cell-based, thallium flux, MLSMR library | 2% of 130,000 active | Tet-inducible ROMK, thallium flux fluorescence; actives lie on both sides | ATP-sensitive inward rectifier potassium channel 1 (Homo sapiens), P48048 | B-score at 10 µM;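 active = signal ratio slope over the read window, or its plate-corrected B-score, at least 3 SD from the plate mean, either direction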;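 also: B-score of the F/F0 ratio slope over 7 to 12 s after thallium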
Cl transport mod: KCC2 cotransporter modulators, thallium flux, primary screen, cell-based, HEK293 KCC2, FluoZin-2 fluorescence, MLSMR; Solute carrier family 12 member 5 (Homo sapiens), Q9H2X9; KCC2 cells, thallium flux FluoZin-2 fluorescence; B-score of Tl+ flux slope (higher = more flux/activation; lower = inhibition) at 10 µM; 2.2% of 190,000 active; AID 1456, 2008;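 active = thallium flux slope and its plate-corrected score both differing from the plate sample mean at a set confidence after two filtering rounds, in either direction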;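 also: slope of fluorescence scaled to starting intensity during 10 to 20 s after thallium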
DTT redox prof: compounds producing H2O2 with reducing agent – biochemical, NIH compound library profiling, artefact control for MLSCN library redox annotation, primary screen. DTT-dependent redox cycling H2O2, phenol red/HRP absorbance; 100% = 100 µM peroxide control, 0% = buffer. activation, % at 10 µM. AID 878, 2007. 0.03% of 200,000 active;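 active = activation of at least 50% relative to the plate's high and low controls in the primary single-dose screen; inactive = activation below 50%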;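 also: compound incubated with DTT at 0.8 mM final as the reducing agent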
Autophagy mod: autophagy modulators in MEF cells, primary screen, imaging, high-content, MEF GFP-LC3; MEF GFP-LC3 puncta imaging; test concentration mostly 10 µM; calls only at 10 µM (by protocol); 0.98% of 190,000 active;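 active = percentage of spot-positive cells more than 3 SD above its plate mean, without a fluorescence outlier flag or 80% toxicity; inconclusive = no clear call, values can overlap the other calls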;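 also: spot-positive cell cutoff set from DMSO-treated cells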
KCC2 secondary: KCC2 modulators in sodium-free buffer, confirmation, cell-based, HEK293 KCC2, thallium flux, secondary assay. shares compounds with Cl transport mod. FluoZin2 fluorescence; stronger effect = higher value. normalised thallium flux (F/F0 slope) at 10 µM. 15% of 3,700 active. AID 1713, 2009;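 active = thallium flux slope above the same plate's solvent-only control mean plus 3 SD; inconclusive = the two replicate wells disagree; inactive = no significant difference from solvent-only control wells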
KCC2 bumet counter: thallium flux persisting under bumetanide in KCC2 cells, confirmation, counter-screen for KCC2 modulator project, cell-based, HEK293 KCC2, FluoZin2, secondary assay 3 | shares compounds with Cl transport mod | HEK293-KCC2 + bumetanide/ouabain; stronger effect = higher value | normalized thallium flux at 10 µM | 49% of 3,700 active | AID 1714, 2009;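 active = thallium entry rate above the same plate's blocked-transporter control wells by more than 3 SD; inconclusive = the two repeat wells disagree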;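 also: raw slope of fluorescence over initial fluorescence between 10 and 20 s after thallium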
KCC2 sec2: KCC2 modulators without ouabain present, confirmation, cell-based, HEK293 KCC2, thallium flux, FluoZin2, secondary assay 2; shares compounds with Cl transport mod; thallium flux FluoZin2 fluorescence; actives lie on both sides; F/F0 rise rate, 10–20 s post-thallium; normalized thallium flux at 10 µM; 23% of 3,700 active;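 active = thallium flux slope more than 3 SD above or below the plate's solvent-only control mean, mostly below; inconclusive = the two repeat wells disagreed; inactive = no significant shift from solvent-only controls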;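 also: raw slope with 0.1% DMSO as baseline and bumetanide as block control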
HEK293 Tl flux: thallium flux modulation in parental HEK cells, confirmation, counter-screen for KCC2 modulator project, cell-based, counterscreen 1; shares compounds with Cl transport mod; HEK293 parental cells, thallium flux FluoZin2, ouabain; baseline-ratio fluorescence slope, 10–20 s after thallium; thallium flux rate (normalised fluorescence) at 10 µM; 46% of 3,700 active; AID 1716, 2009;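 active = thallium flux rate significantly above the same plate's solvent-only control wells, beyond their mean plus 3 SD; inconclusive = the two replicate wells gave conflicting results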
KCC2 retest ouab: KCC2 inhibitors and activators, ouabain retest, confirmation, HEK-KCC2 cells; HEK293-KCC2, thallium flux FluoZin2 fluorescence; bidirectional: low = inhibitor, high = activator; 48% of 3,700 active; AID 1717, 2009; shares compounds with Cl transport mod; raw Tl+ flux slope (below DMSO = inhibition, above = activation) at 10 µM;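 active = thallium flux slope beyond 3 SD from same-plate DMSO control mean in most replicates, usually higher, sometimes lower; inconclusive = repeat tests gave conflicting results; inactive = no significant difference from controls in most replicates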;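 also: slope of initial-normalized fluorescence between seconds 10 and 20 after thallium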
HEK293 Tl flux2: native HEK Tl+ uptake effects, second counter-screen – HEK cells, counterscreen 2, counter-screen for KCC2 modulator project, confirmation; shares compounds with Cl transport mod; HEK293 parental, thallium flux FluoZin-2 fluorescence slope; thallium flux slope at 10 µM; 33% of 3,700 active;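 active = thallium flux slope above the same plate's solvent-control mean plus 3 SD in both duplicate wells; inconclusive = duplicate wells that disagreed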;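 also: run without ouabain in cells lacking the KCC2 cotransporter; slope of fluorescence scaled to its starting value between 10 and 20 s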
An asterisk follows results filed as active; i = inactive; ? = inconclusive; . = no result shown. Shown are actives, neighbours in structure and some others; about 4.1% of the full set was active somewhere.

SMILES | Dynein transport | ROMK mod | Cl transport mod | DTT redox prof | Autophagy mod | KCC2 secondary | KCC2 bumet counter | KCC2 sec2 | HEK293 Tl flux | KCC2 retest ouab | HEK293 Tl flux2
O=C(NCCc1ccccc1)C(=O)NCC1CCCO1 (stereo unspecified) | 1.65 | -0.357 | . | 0.1 | i | 0.011 | 0.0082* | 0.0358 | 0.00803 | 0.0225 | 0.0119*
O=C(Nc1cccc(F)c1)c1ccc(Cn2cc([N+](=O)[O-])cn2)o1 | 0.24 | . | -0.133 | -0.3 | i | . | . | . | . | . | .
CSCC(=O)N1CCCC(CNC(=O)c2ccc(-c3ccccc3)cc2)C1 (stereo unspecified) | 0.242 | 0.301 | -6.35* | -0.2 | i | 0.00841 | 0.00605 | 0.0296* | 0.00394 | 0.0155* | 0.0107
Cc1ccc(CCNC(=O)C2CCC(CNc3c(N4CCCC4)c(=O)c3=O)CC2)cc1 (stereo unspecified) | -0.757 | . | . | -3.1 | i | 0.00791 | ? | 0.034 | ? | 0.0192 | 0.0108
S=C(N/N=C/c1ccc2ncccc2c1)Nc1ccccc1 | 1.06 | 0.338 | 6.5* | 0.0 | i | 0.0173 | 0.0215* | 0.029 | 0.0112* | 0.0194 | 0.014*
CC(C)(C)Nc1nc(OCC(F)(F)F)nc(OCC(F)(F)F)n1 | 0.14 | . | -2.76* | 2.1 | i | 0.00756 | 0.00695 | 0.0263 | 0.00672 | 0.0149* | 0.0101
O=C(c1ccccc1)N1CCCC(C(=O)N2CCN(c3ccccc3)CC2)C1 (stereo unspecified) | -0.505 | -0.0473 | 0.338 | . | . | . | . | . | . | . | .
CC(C)N(Cc1nc(-c2ccccc2)no1)C(=O)C(Cl)(Cl)Cl | -0.976 | 0.478 | -0.025 | 0.0 | i | . | . | . | . | . | .
O=C(CSc1nc(-c2ccc(F)cc2)cs1)N1CCN(C(=O)c2ccco2)CC1 | -0.809 | . | -3.06* | -2.1 | i | 0.00739 | 0.00608 | 0.0288 | 0.00609 | 0.0148* | 0.00901
CC(=C\c1ccco1)/C=C(\C#N)C(=O)NCCc1c[nH]c2ccccc12 | -0.113 | . | 1.05 | 0.8 | i | . | . | . | . | . | .
CC(=O)Nc1ccc(C(=O)N2CCCC2)cc1 | -1.04 | . | -4.54* | 1.2 | i | 0.00609 | 0.00468 | 0.03 | 0.00806 | 0.0191 | 0.0107
c1ccc(-c2ccc(CN3C[C@@H]4C(c5ccccc5)C5(c6ccccc6)CC4(C5)[C@H]3c3ccccc3)cc2)cc1 (stereo partly specified) | -0.758 | . | 0.458 | . | . | . | . | . | . | . | .
COc1ccc(C)cc1N=Nc1ccc(O)c2ncccc12 | -0.504 | -0.0182 | 21.3* | -0.3 | i | 0.0069 | 0.0349* | 0.0389* | 0.0212* | 0.0352* | 0.0226*
Cc1ccc(C(=O)CCC2CCCCC2=O)cc1 (stereo unspecified) | -1.28 | 1.03 | . | 0.1 | i | 0.00582 | 0.0119* | 0.0308 | 0.00746 | ? | 0.0105
CCN(CC)CCn1c(=S)[nH]c2ccc(Cl)cc2c1=O | -1.16 | . | 24.7* | 0.0 | i | 0.00998 | 0.0173* | 0.0379 | ? | 0.03* | 0.014
Cc1ccc(Cn2c(=S)[nH]c3ccc(N4CCOCC4)cc3c2=O)o1 | -2.79 | . | 13.9* | -0.6 | i | 0.0113 | 0.00977* | 0.0355 | ? | 0.0238 | 0.0119
CC1CC(C)CN(S(=O)(=O)c2ccc(C(=O)Nc3nnc(-c4cccs4)o3)cc2)C1 (stereo unspecified) | 2.37 | 0.86 | 12* | 0.7 | i | 0.0056 | 0.0321* | 0.0415* | 0.0251* | 0.034* | 0.0243*
CSC1=C(C#N)C(c2sccc2C)CC(=O)N1 (stereo unspecified) | -0.344 | 0.207 | 0.0714 | 1.4 | i | . | . | . | . | . | .
O=C1N=C(N2CCCC2C(=O)O)S/C1=C\c1ccco1 (stereo unspecified) | 0.284 | -0.43 | -0.116 | -1.9 | i | . | . | . | . | . | .
Cc1cc(Br)ccc1OCC(=O)NNC(=O)C(=O)Nc1ccccc1 | -0.71 | . | . | 0.3 | i | 0.0225* | 0.093* | ? | 0.0871* | 0.075* | 0.0725*
COc1ccc(CCNC(=O)CSc2ccc(-c3ccncc3)nn2)cc1 | -0.307 | 0.168 | 0.144 | 0.0 | i | . | . | . | . | . | .
Cc1sc2c(c1C)c(=O)nc1n2Cc2ccccc2-1 | 1.44 | -0.0961 | . | -0.1 | i | 0.00874 | 0.00619 | 0.0299 | 0.00799 | 0.0188 | 0.0107
COc1ccc(C(c2nnnn2Cc2cccs2)N2CCN(c3ccccc3F)CC2)cc1 (stereo unspecified) | -0.643 | . | -4.13* | 2.2 | i | 0.00684 | ? | ? | 0.00758 | 0.0176* | 0.011
COc1ccc(CN(Cc2ccccn2)C(=O)CN2C(=O)COc3ccccc32)cc1 | -0.193 | -2.06 | -2.77* | 1.9 | i | 0.00693 | 0.00447 | 0.0241* | 0.00752 | 0.0167* | 0.00997
Cc1ccccc1NC(=O)C(=O)c1cn(C)c2ccccc12 | 0.666 | -0.423 | 0.011 | 0.3 | i | . | . | . | . | . | .
CC(C)CNc1nc(SCC(=O)Nc2ccccc2)nc(N2CCOCC2)n1 | -0.718 | -0.28 | -0.00823 | -0.3 | i | . | . | . | . | . | .
COc1ccc(-c2cc(C(=O)OCC(=O)N(C)C3CCS(=O)(=O)C3)c3ccccc3n2)cc1OC (stereo unspecified) | -0.74 | 2.62 | 0.156 | -0.1 | i | . | . | . | . | . | .
O=[N+]([O-])c1cccc(-c2ccc(/C=N/Nc3nc(N4CCCCC4)nc(N4CCCCC4)n3)o2)c1 | 1.2 | -1.17 | -1.78 | 1.1 | i | . | . | . | . | . | .
CCOc1cc(N2CCOCC2)c(OCC)cc1NC(=O)Cc1ccc(OC)c(OC)c1 | 0.798 | . | -4.7* | 1.6 | i | 0.00877 | 0.00541 | 0.0306 | 0.008 | 0.0188 | 0.01
CC(CCc1ccccc1)NC(=O)C(Cc1ccccc1)NS(=O)(=O)c1cccs1 (stereo unspecified) | -1.23 | -0.0769 | -3.57* | 0.1 | i | 0.00611 | 0.00384 | ? | ? | 0.0146* | 0.00937
